According to the M2OR odorant receptor database:

Tests used:
Conditions in all cases: stereoisomer not certain
[1] = molecular target: T1, OR1N1 (Homo sapiens) (UniProt Q8NGS0)
T1 sequence (whole entry): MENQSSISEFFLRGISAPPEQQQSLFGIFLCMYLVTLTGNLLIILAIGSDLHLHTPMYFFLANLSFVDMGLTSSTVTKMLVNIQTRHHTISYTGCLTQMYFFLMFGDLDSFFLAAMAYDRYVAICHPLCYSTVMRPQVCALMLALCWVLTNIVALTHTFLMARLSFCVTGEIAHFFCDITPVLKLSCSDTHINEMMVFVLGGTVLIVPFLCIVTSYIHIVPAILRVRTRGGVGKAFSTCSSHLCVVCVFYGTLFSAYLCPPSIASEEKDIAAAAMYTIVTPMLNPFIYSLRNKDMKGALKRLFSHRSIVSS
Method in brief: (§1)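 Assay methods differ from source to source, frequently being transient luciferase assays in mammalian cell lines. For each receptor–molecule pair, the label responsive (active) applies when the original authors judged the measured signal statistically different from baseline, and non-responsive (inactive) applies otherwise.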

[2] = system: OR1L1
OR1L1, sequence (as listed by the source): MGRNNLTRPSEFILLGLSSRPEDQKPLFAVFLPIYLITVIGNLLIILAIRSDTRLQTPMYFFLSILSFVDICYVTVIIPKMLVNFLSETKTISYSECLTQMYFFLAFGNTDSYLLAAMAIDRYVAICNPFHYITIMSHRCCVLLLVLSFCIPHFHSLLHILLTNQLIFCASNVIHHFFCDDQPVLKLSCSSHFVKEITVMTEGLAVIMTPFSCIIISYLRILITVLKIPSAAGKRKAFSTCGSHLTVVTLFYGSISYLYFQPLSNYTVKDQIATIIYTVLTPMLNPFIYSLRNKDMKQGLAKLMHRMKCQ
Method in brief: as §1

[3] = molecular target: T2, OR1L3 (Homo sapiens) (UniProt Q8NH93)
T2 sequence (whole entry): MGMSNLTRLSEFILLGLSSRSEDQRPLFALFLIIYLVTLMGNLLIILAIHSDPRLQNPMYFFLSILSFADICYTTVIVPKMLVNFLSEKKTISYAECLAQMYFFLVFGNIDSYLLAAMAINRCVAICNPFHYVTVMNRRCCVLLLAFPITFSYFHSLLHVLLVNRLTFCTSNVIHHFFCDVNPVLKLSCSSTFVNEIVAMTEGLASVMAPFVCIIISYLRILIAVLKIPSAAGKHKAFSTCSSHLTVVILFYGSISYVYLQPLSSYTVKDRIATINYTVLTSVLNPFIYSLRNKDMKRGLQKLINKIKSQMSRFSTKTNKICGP
Method in brief: as §1

[4] = molecular target: OR1L4 (Homo sapiens) (UniProt Q8NGR5)
OR1L4 (Homo sapiens), sequence (Q8NGR5 whole entry): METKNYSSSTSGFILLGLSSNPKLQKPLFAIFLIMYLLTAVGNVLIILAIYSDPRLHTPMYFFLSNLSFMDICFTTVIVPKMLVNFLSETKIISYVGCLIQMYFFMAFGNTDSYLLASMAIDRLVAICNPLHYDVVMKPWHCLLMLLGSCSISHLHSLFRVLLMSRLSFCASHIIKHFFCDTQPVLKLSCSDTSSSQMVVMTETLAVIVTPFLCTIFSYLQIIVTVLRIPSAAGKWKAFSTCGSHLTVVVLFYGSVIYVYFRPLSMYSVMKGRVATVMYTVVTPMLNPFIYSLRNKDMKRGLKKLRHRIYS
Method in brief: as §1

[5] = system: OR1L4
OR1L4, sequence (as listed by the source): as the sequence (Q8NGR5 whole entry) above, with G234R counted along it
Method in brief: as §1

[6] = system: OR1L6
OR1L6, sequence (as listed by the source): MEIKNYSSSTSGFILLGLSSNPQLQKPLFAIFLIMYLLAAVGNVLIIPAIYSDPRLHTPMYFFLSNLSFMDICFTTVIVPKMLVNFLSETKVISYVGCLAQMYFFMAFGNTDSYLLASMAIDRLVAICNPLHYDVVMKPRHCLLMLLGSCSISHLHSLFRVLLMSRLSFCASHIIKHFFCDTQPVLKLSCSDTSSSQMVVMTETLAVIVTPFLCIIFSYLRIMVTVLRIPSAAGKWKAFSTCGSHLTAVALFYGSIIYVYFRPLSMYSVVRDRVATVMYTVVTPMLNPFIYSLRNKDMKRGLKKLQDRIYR
Method in brief: as §1

[7] = molecular target: OR1L8 (Homo sapiens) (UniProt Q8NGR8)
OR1L8 (Homo sapiens), sequence (Q8NGR8 whole entry): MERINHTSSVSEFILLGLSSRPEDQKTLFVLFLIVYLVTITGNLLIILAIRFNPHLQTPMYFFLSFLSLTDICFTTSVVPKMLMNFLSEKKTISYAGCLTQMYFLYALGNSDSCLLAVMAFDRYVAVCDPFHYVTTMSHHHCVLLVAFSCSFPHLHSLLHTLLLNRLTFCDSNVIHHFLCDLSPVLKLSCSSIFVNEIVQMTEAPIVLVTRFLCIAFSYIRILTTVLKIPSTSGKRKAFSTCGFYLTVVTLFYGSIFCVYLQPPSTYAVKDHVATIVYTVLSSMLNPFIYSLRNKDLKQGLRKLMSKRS
Method in brief: as §1

[8] = system: OR1L8 T27P R211P
Method in brief: as §1

[9] = molecular target: OR1M1 (Homo sapiens) (UniProt Q8NGA1)
OR1M1 (Homo sapiens), sequence (Q8NGA1 whole entry): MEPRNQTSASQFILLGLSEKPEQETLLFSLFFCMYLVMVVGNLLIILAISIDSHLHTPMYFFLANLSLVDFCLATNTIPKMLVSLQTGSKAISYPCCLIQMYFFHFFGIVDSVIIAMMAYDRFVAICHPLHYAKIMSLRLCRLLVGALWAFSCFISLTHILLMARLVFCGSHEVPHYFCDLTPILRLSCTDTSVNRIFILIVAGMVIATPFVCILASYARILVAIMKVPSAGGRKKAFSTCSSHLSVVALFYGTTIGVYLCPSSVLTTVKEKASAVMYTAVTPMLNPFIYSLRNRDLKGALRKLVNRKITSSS
Method in brief: as §1

[10] = system: OR1N2 W37R
OR1N2 W37R, sequence (as listed by the source, stated change not applied): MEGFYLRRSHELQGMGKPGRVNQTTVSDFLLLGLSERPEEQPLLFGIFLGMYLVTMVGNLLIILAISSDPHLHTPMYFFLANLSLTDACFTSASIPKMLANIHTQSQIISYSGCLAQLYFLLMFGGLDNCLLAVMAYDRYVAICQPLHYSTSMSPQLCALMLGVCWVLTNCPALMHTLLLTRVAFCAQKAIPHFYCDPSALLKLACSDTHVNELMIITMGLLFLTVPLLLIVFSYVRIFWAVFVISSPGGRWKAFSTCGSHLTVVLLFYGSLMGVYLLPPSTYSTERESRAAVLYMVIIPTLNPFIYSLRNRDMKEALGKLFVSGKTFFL
Method in brief: as §1

[11] = system: OR1N2
OR1N2, sequence (as listed by the source): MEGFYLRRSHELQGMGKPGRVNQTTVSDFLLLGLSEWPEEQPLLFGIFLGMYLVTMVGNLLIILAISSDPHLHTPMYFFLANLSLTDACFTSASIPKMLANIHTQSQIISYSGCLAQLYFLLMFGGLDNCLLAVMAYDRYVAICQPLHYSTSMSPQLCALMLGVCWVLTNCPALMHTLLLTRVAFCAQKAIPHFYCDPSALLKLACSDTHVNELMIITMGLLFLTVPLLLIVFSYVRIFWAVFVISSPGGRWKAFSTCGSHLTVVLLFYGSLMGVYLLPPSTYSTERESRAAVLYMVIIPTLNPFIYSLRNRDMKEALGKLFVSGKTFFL
Method in brief: as §1

[12] = molecular target: OR1Q1 (Homo sapiens) (UniProt Q15612)
OR1Q1 (Homo sapiens), sequence (Q15612 whole entry): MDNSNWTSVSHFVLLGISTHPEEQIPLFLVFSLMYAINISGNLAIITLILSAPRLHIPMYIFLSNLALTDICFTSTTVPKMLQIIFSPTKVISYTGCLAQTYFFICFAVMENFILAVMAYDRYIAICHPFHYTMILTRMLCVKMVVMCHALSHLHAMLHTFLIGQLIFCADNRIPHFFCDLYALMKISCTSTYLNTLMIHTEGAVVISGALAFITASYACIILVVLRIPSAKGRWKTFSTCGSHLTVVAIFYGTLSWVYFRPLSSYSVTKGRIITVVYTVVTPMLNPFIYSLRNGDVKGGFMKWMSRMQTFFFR
Method in brief: as §1

[13] = system: OR1Q1
OR1Q1, sequence (as listed by the source): as the sequence (Q15612 whole entry) above, with Q24R, I163M counted along it
Method in brief: as §1

[14] = molecular target: OR1S1 (Homo sapiens) (UniProt Q8NH92)
OR1S1 (Homo sapiens), sequence (Q8NH92 whole entry): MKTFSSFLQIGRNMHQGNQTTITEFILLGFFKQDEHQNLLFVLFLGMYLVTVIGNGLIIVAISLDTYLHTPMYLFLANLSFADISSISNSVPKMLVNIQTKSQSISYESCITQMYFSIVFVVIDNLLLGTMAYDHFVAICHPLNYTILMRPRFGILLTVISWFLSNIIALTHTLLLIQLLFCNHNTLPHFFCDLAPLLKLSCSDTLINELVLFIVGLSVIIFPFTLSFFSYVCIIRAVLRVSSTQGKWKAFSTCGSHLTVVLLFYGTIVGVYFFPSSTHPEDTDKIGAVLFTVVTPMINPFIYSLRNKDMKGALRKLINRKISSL
Method in brief: as §1

[15] = molecular target: OR1S2 (Homo sapiens) (UniProt Q8NGQ3)
OR1S2 (Homo sapiens), sequence (Q8NGQ3 whole entry): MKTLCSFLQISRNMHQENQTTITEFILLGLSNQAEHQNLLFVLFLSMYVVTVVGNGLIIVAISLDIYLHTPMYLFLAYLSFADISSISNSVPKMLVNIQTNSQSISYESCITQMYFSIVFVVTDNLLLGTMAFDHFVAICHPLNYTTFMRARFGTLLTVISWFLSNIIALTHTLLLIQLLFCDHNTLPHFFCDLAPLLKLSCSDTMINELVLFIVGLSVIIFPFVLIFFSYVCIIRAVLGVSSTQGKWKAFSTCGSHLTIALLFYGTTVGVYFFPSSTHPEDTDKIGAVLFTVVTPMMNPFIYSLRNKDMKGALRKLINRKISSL
Method in brief: as §1

[16] = system: OR1S2 E17G
OR1S2 E17G, sequence (as listed by the source, stated change not applied): as the sequence (Q8NGQ3 whole entry) above, with E17G counted along it
Method in brief: as §1

[17] = system: OR1S2 V225T G240R
Method in brief: as §1

[18] = molecular target: OR1L1 (Homo sapiens) (UniProt Q8NH94)
OR1L1 (Homo sapiens), sequence (Q8NH94 whole entry): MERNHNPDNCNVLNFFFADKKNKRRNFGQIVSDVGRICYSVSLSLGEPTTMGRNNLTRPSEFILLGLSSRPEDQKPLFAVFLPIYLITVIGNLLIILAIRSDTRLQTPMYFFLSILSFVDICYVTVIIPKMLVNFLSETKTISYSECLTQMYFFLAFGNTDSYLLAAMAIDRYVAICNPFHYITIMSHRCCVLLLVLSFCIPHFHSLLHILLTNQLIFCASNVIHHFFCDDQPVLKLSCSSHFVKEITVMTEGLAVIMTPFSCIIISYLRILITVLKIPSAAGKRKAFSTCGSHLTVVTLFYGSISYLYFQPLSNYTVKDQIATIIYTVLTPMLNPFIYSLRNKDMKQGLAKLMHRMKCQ
Method in brief: as §1

[19] = molecular target: OR1L6 (Homo sapiens) (UniProt Q8NGR2)
OR1L6 (Homo sapiens), sequence (Q8NGR2 whole entry): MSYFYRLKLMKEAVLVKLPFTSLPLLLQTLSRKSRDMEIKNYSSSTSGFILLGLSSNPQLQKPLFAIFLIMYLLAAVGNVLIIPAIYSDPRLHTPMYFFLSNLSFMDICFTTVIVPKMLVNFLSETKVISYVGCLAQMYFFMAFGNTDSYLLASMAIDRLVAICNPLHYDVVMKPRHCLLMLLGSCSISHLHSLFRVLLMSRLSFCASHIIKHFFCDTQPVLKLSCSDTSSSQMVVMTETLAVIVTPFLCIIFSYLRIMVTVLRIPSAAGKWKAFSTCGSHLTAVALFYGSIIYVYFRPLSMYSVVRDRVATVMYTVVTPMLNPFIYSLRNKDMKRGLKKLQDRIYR
Method in brief: as §1

[20] = molecular target: OR1P1 (Homo sapiens) (UniProt Q8NH06)
OR1P1 (Homo sapiens), sequence (Q8NH06 whole entry K185A): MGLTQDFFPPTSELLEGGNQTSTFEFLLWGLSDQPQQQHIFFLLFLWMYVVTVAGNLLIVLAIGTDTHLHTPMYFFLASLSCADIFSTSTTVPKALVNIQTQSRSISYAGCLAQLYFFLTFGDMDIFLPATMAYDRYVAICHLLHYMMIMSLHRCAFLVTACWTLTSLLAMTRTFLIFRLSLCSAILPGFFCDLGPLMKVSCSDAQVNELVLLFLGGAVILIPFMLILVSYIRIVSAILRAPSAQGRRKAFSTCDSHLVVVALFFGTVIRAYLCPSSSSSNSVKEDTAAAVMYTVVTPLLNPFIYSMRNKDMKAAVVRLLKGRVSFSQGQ
Method in brief: as §1

Measured: odorant receptor agonist call

c1ccncc1
inactive: [1]

C=CCOC(=O)Cc1ccccc1
not listed: [18] | [19] | [20]
inactive: all other assays above

C=CCc1ccc(OC)cc1
inactive: [3]

O=Cc1ccccc1
inactive: [3]

O=CC=Cc1ccccc1
inactive: [3]

Cc1c([N+](=O)[O-])c(C)c([N+](=O)[O-])c(C(C)(C)C)c1[N+](=O)[O-]
not listed: [2] | [5] | [6] | [8] | [10] | [13] | [16] | [17]
inactive: all other assays above
